From ChEMBL document CHEMBL1649090, “Discovery of (7R)-14-cyclohexyl-7-{[2-(dimethylamino)ethyl](methyl) amino}-7,8-dihydro-6H-indolo[1,2-e][1,5]benzoxazocine-11-carboxylic acid (MK-3281), a potent and orally bioavailable finger-loop inhibitor of the hepatitis C virus NS5B polymerase” (J Med Chem, 2011)
Active and inactive are the calls of the source. No cut-off for these calls is given here.

Columns and labels:
[1] = AUC in rhesus monkey at 4 mg/kg, po; assay type: ADME, organism-based, Macaca mulatta; design: dose 4 mg/kg, route oral; settings: plasma
How it was run: (§1)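 Single-dose PK of the bis-HCl salt, n = 3 per species (dog po n = 2). Intravenous doses: rat 3, dog 1, rhesus 2 mg/kg, in DMSO/PEG400/water 20%/60%/20%. Oral doses: rat 3, dog 2, rhesus 4 mg/kg, in PEG400 for rat and dog and PEG400/water 70%/30% for rhesus.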

Hepatitis C virus [2] = experiment: Antiviral activity against HCV3a; assay type: functional, organism-based, Hepacivirus hominis; settings: genotype 3a
[3] = Intrinsic clearance in rat liver microsomes assessed per mg of protein; assay type: ADME, Microsome
Cytochrome P450 2D6 = Cytochrome P450 2D6 (Homo sapiens, UniProt P10635); experiment: Inhibition of CYP2D6 up to 50 uM; assay type: ADME
Chain of Cytochrome P450 2D6 (P10635 whole entry): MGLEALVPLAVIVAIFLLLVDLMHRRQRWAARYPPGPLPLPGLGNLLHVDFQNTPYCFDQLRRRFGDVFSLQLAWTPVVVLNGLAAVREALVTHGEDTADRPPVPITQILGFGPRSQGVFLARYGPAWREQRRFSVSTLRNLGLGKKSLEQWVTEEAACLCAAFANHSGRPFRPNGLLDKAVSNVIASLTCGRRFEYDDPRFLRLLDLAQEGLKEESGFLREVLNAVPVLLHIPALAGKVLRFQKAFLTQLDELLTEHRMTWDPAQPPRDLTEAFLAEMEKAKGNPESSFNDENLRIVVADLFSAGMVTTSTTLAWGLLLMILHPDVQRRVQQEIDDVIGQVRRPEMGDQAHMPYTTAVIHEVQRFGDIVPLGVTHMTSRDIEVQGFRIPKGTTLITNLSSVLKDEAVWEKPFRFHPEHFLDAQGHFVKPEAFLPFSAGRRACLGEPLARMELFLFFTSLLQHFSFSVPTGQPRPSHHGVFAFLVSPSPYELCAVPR

Mus musculus [4] = experiment: Toxicity in SCID mouse assessed as change in organ weight at 50 mg/kg, ip bid for 5 days; assay type: organism-based; design: dose 50 mg/kg, route intraperitoneal; settings: in vivo, 120 h
How it was run: (§2)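 Non-infected SCID mice (n = 3) received 50 mg/kg by intraperitoneal injection twice daily for five consecutive days, as a tolerability run before the infected-mouse study. Body and organ weights were checked for gross changes. Plasma compound levels were measured 12 h after the last dose.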

Mus musculus [5] = experiment: Toxicity in SCID mouse assessed as change in body weight at 50 mg/kg, ip bid for 5 days; assay type: organism-based; design: dose 50 mg/kg, route intraperitoneal; settings: in vivo, 120 h; how it was run: as §2
[6] = Cmax in Sprague-Dawley rat at 3 mg/kg, iv and 3 mg/kg, po; assay type: ADME, organism-based; settings: in vivo; how it was run: as §1
[7] = Ratio of drug level in liver to plasma in Sprague-Dawley rat liver at 3 mg/kg, po after 6 hrs; assay type: ADME, organism-based; design: dose 3 mg/kg, route oral
How it was run: (§3)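 Sprague-Dawley rats (n = 3) received the compound as its TFA salt in DMSO/PEG400/water 20%/60%/20%, as a single iv dose of 3 mg/kg or a single oral dose of 3 mg/kg. Liver tissue and plasma concentrations were measured 6 h after the oral dose.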

Hepatitis C virus [8] = experiment: Antiviral activity against HCV1b infected in human Huh-7 cells assessed as inhibition of viral RNA replication after 96 hrs by ELISA assay in presence of 10% fetal calf serum; assay type: functional, organism-based, Hepacivirus hominis; settings: genotype 1b, Huh-7, 96 h
[9] = Drug level in Sprague-Dawley rat liver at 3 mg/kg, po after 6 hrs; assay type: ADME, organism-based; design: dose 3 mg/kg, route oral; settings: read-out: Drug uptake; how it was run: as §3
Cytochrome P450 2C9 = Cytochrome P450 2C9 (Homo sapiens, UniProt P11712); experiment: Inhibition of CYP2C9 up to 50 uM; assay type: ADME
Chain of Cytochrome P450 2C9 (P11712 whole entry): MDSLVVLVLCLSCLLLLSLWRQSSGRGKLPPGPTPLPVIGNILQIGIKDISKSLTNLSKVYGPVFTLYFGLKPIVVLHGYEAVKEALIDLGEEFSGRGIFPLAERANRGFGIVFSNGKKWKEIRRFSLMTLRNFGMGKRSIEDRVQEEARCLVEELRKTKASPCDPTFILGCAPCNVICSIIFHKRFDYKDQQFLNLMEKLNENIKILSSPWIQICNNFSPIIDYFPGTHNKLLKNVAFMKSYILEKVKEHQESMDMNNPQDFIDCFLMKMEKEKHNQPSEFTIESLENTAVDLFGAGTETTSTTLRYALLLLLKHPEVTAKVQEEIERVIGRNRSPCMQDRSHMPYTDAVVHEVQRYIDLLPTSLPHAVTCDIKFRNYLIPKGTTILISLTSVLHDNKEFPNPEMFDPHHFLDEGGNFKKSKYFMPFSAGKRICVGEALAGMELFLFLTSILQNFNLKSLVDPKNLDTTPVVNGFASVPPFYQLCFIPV

[10] = Oral bioavailability in Sprague-Dawley rat at 3 mg/kg; assay type: ADME, organism-based; settings: in vivo
How it was run: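 Single-dose rat PK with the compound given as its TFA salt to Sprague-Dawley rats (n = 3) in DMSO/PEG400/water 20%/60%/20%. Dosing was 3 mg/kg iv and 3 mg/kg po.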

Hepatitis C virus [11] = experiment: Antiviral activity against HCV1b infected in humanized uPA+/+-SCID mouse assessed as reduction of plasma viral RNA level at 10 mg/kg, ip bid for 4 days; assay type: functional, Hepacivirus hominis; settings: route intraperitoneal
How it was run: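 Chimeric uPA+/+-SCID mice with human hepatocytes, infected with genotype 1b HCV, were dosed twice daily. The drop in plasma HCV RNA is given as mean log10. Plasma drug concentration was measured 12 h after the last dose.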

Hepatitis C virus [12] = experiment: Antiviral activity against HCV2b; assay type: functional, organism-based, Hepacivirus hominis; settings: genotype 2b
Hepatitis C virus [13] = experiment: Antiviral activity against HCV1a; assay type: functional, organism-based, Hepacivirus hominis; settings: subtype 1a
[14] = biological target: T1, DNA polymerase alpha catalytic subunit (Homo sapiens) (UniProt P09884); experiment: Inhibition of human DNA polymerase alpha up to 50 uM
T1 sequence (whole entry): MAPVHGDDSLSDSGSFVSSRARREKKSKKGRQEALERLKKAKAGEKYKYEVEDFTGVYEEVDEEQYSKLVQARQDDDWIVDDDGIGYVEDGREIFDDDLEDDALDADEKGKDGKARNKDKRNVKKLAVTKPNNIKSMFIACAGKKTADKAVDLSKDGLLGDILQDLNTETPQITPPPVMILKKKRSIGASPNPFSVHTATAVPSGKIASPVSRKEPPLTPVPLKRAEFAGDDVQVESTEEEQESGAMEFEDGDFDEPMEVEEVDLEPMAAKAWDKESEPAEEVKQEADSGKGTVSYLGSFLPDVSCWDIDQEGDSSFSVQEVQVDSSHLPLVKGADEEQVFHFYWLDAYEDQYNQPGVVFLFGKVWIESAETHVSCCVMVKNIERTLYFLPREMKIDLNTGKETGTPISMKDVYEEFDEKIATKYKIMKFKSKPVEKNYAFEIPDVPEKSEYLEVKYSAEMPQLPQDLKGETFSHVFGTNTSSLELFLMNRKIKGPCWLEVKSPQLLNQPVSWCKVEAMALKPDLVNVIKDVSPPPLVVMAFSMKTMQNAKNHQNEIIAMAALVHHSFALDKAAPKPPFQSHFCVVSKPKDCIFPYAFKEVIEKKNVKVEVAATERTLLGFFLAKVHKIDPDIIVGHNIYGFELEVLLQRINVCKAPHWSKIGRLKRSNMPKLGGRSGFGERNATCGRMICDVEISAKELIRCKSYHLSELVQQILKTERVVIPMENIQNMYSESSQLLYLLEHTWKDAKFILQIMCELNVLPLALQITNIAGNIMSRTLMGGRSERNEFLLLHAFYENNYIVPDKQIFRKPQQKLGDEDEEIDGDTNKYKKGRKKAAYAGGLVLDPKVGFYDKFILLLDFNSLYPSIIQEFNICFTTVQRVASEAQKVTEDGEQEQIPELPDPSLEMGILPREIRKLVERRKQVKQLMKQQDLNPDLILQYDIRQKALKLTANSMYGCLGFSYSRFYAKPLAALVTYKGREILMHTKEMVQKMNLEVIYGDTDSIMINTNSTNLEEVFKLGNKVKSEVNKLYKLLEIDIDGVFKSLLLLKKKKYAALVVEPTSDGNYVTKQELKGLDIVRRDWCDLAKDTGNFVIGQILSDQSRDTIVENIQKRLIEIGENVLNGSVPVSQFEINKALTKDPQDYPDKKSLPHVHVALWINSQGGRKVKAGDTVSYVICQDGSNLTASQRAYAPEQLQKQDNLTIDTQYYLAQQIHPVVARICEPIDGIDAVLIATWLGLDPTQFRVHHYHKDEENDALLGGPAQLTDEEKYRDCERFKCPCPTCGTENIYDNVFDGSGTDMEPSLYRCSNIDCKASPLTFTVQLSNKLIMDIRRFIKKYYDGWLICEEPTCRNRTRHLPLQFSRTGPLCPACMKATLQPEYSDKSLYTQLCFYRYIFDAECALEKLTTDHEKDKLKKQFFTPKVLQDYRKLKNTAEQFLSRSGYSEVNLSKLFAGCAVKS

[15] = Oral bioavailability in rhesus monkey at 4 mg/kg; assay type: ADME, organism-based, Macaca mulatta; settings: in vivo; how it was run: as §1
[16] = Intrinsic clearance in dog liver microsomes assessed per mg of protein presence of UDPGA; assay type: ADME, Canis lupus familiaris, Microsome
Hepatitis C virus [17] = experiment: Inhibition of HCV1b NS5B delta21 polymerase after 1 hr; assay type: single protein, Hepatitis C virus subtype 1b
How it was run: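 Enzyme inhibition IC50 measured on genotype 1b HCV NS5B polymerase truncated by 21 C-terminal residues (ΔC21).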

[18] = Plasma protein binding in monkey; assay type: ADME, cell-free, Macaca mulatta; settings: rhesus monkey, read-out: PPB (converted)
[19] = Clearance in Sprague-Dawley rat at 3 mg/kg, iv and 3 mg/kg, po; assay type: ADME, organism-based; settings: in vivo; how it was run: as §1

## CN(C)CCN(C)[C@H]1COc2ccccc2-c2c(C3CCCCC3)c3ccc(C(=O)O)cc3n2C1 [MK-3281]
[1]
  AUC: 7.4 µM·h
Hepatitis C virus [2]
  EC50: 37 nM
[3]
  microsomal CLint: 7 µL/min/mg
Cytochrome P450 2D6
  inhibition (INH): Not Active
Mus musculus [4]
  Activity: Non-toxic
Mus musculus [5]
  Activity: Non-toxic
[6]
  Cmax: 500 nM
[7]
  Kp at 6 h: 5
Hepatitis C virus [8]
  EC50: 38 nM
[9]
  concentration at 6 h: 420 nM
Cytochrome P450 2C9
  inhibition (INH): Not Active
[10]
  bioavailability: 49%
Hepatitis C virus [11]
  fold change (FC): 1.4
Hepatitis C virus [12]
  EC50: 1830 nM
Hepatitis C virus [13]
  EC50: 28 nM
[14]
  inhibition: inactive
[15]
  bioavailability: 35%
[16]
  microsomal CLint: < 4 µL/min/mg
Hepatitis C virus [17]
  IC50: 6 nM
[18]
  fraction unbound: 0.074
[19]
  clearance: 22 mL/min/kg
